Results published in ChEMBL document CHEMBL5712890, “Sensitivity and engineered resistance of myeloid leukemia cells to BRD9 inhibition” (Nat Chem Biol, 2016).

Tests used:
[1] = Antiproliferative activity against mouse RN2 cells transduced with EZH2 harboring SET domain of EZH1 assessed as inhibition of cell growth for 7 days by cell titre glo assay (reference value: 5.1 uM); details: RN2, 168 h
[2] = Antiproliferative activity against mouse RN2 cells transduced with wild type EZH2 assessed as inhibition of cell growth for 7 days by cell titre glo assay (reference value: 5.1 uM); details: RN2, 168 h
Jurkat = assay: Antiproliferative activity against human Jurkat cells assessed as inhibition of cell growth for 7 days by cell titre glo assay; type: functional; details: 168 h, time 7 day
How it was run: (§1)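 Human cancer cell lines in RPMI-1640 (leukemia) or DMEM (solid) with 10 % FBS, grown 7 days with rising inhibitor concentrations. Proliferation read by CellTiter-Glo, normalized to DMSO control.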

HL-60 = assay: Antiproliferative activity against human HL-60 cells assessed as inhibition of cell growth for 7 days by cell titre glo assay; type: functional; details: HL-60, 168 h, time 7 day
How it was run: as §1

[3] = Antiproliferative activity against mouse RN2 cells transduced with BRD9-BET assessed as inhibition of cell growth for 7 days by cell titre glo assay (reference value: 0.757 uM); details: RN2, 168 h
[4] = Antiproliferative activity against mouse RN2 cells transduced with BRD9 assessed as inhibition of cell growth for 7 days by cell titre glo assay (reference value: 0.757 uM); details: RN2, 168 h
[5] = Antiproliferative activity against mouse RN2 cells transduced with BRD9-BET assessed as inhibition of cell growth for 7 days by cell titre glo assay (reference value: 6.144 uM); details: RN2, 168 h
[6] = Antiproliferative activity against mouse RN2 cells transduced with BRD9 assessed as inhibition of cell growth for 7 days by cell titre glo assay (reference value: 6.144 uM); details: RN2, 168 h
[7] = Antiproliferative activity against mouse RN2 cells transduced with BRD9 assessed as inhibition of cell growth for 7 days by cell titre glo assay (reference value: 323 nM); details: RN2, 168 h
[8] = Antiproliferative activity against mouse RN2 cells transduced with BRD9-BET assessed as inhibition of cell growth for 7 days by cell titre glo assay (reference value: 323 nM); details: RN2, 168 h
[9] = molecular target: T1, ATPase family AAA domain-containing protein 2B (Homo sapiens, UniProt Q9ULI0); assay: Binding affinity to KIAA1240 (unknown origin) assessed as dissociation constant by bromoKdselect analysis
T1 sequence (Q9ULI0 whole entry): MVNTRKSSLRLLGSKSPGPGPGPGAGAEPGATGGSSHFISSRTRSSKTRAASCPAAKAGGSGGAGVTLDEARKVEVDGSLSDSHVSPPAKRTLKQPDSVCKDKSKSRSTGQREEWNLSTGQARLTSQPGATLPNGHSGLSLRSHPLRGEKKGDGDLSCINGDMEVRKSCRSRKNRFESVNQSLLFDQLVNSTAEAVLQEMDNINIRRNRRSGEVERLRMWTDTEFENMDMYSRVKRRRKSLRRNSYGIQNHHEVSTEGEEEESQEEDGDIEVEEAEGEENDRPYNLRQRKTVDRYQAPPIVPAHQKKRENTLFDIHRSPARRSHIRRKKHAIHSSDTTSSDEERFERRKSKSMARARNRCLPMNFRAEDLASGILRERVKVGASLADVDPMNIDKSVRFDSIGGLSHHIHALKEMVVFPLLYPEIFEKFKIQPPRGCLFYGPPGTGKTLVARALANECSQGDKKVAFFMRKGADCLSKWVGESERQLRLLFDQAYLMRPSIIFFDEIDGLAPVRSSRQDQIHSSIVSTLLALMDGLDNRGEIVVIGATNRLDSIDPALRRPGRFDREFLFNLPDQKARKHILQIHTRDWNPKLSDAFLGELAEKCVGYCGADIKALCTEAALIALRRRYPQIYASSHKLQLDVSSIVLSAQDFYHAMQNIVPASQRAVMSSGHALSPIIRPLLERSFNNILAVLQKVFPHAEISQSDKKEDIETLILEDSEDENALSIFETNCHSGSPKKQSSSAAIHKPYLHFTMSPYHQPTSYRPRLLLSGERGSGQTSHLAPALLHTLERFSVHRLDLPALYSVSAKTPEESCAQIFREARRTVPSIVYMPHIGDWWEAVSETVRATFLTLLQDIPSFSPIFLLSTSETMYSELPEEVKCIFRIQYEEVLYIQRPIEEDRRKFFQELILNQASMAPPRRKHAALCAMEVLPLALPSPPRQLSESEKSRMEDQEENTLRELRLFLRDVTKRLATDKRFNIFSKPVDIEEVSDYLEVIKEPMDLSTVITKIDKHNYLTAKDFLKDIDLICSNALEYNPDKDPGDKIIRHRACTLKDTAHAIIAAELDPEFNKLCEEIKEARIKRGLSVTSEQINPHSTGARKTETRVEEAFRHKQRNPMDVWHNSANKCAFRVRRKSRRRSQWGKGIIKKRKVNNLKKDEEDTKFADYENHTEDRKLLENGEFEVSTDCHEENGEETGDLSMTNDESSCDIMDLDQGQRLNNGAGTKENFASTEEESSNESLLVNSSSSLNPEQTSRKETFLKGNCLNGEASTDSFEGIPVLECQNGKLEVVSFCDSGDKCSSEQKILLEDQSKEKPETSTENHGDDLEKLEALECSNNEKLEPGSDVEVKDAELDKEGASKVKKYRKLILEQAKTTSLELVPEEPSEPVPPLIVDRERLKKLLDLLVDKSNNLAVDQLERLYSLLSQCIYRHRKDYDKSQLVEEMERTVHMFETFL

[10] = Antiproliferative activity against mouse RN2 cells assessed as inhibition of cell growth for 7 days by cell titre glo assay; details: RN2, 168 h
[11] = Antiproliferative activity against mouse RN2 cells transduced with BRD9-BET assessed as inhibition of cell growth for 7 days by cell titre glo assay (reference value: 610 nM); details: RN2, 168 h
[12] = Antiproliferative activity against mouse RN2 cells transduced with BRD9 assessed as inhibition of cell growth for 7 days by cell titre glo assay (reference value: 1709 nM); details: RN2, 168 h
[13] = Antiproliferative activity against mouse RN2 cells transduced with BRD9-BET assessed as inhibition of cell growth for 7 days by cell titre glo assay (reference value: 1709 nM); details: RN2, 168 h

For CC[C@H](C)n1cc(C)c2c(C(=O)NCc3c(C)cc(C)[nH]c3=O)cc(-c3ccc(N4CCNCC4)nc3)cc21 [GSK2816126], the GI50 [1] was > 10 µM and the GI50 [2] was 6.2 µM.
For CCn1cc(-c2cccc(C(F)(F)F)c2)c2sc(C(=N)NC3CCS(=O)(=O)CC3)cc2c1=O, the GI50 (Jurkat) was 3.64 µM, the GI50 (HL-60) was 0.433 µM and the GI50 [3] was 2.69 µM. It also gave a GI50 [4] of 1.25 µM.
Compound Cc1cc(=O)n(C)c2cc(N3C(=O)CC[C@H](NS(=O)(=O)CC(C)C)[C@H]3c3ccc(Cl)cc3)ccc12 has a GI50 [5] of 9.38 µM, a GI50 (Jurkat) of 10.5 µM and a GI50 (HL-60) of 5.03 µM. The GI50 [6] was 6.87 µM.
Work on COc1cc(-c2cn(C)c(=O)c3ccccc23)cc(OC)c1CN(C)C yielded a GI50 [7] of 0.16 µM and a GI50 [8] of 4.48 µM.
With COc1cc(-c2cn(C)c(=O)c3cnccc23)cc(OC)c1CN(C)C the Kd [9] was 1 µM, the GI50 [10] was 0.476 µM and the GI50 [11] was > 10 µM.
With COc1cc(-c2cc(C)c(=O)n(C)c2C)cc(OC)c1CN(C)C the GI50 [12] was 1.03 µM and the GI50 [13] was > 10 µM.
